Active and inactive are the calls of the source. The rule behind the calls is not given here.
What was measured:
Rattus norvegicus = test: Reversal of scopolamine induced cognitive impairment impairment in Sprague-Dawley rat at 1 mg/kg, po pre treated for 2 hrs followed by scopolamine addition further treated for 30 mins and measured after 1 hr by novel object recognition test; assay type: functional, organism-based
How it was run: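 Male Sprague–Dawley rats (~250 g); open-field habituation 5 min 24 h before test. Compounds p.o. 120 min and scopolamine 1.25 mg/kg i.p. 30 min before 3-min familiarization trial; 3-min recognition trial 1 h later. Exploration video-tracked; discrimination index computed; one-way ANOVA with Newman–Keuls; n = 9–10 per group; mean ± SEM.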

[1] = target: T1, Alpha-1A adrenergic receptor (Rattus norvegicus) (UniProt P43140); test: Displacement of [3H] prazosin from rat alpha 1A adrenergic receptor at 10^-6 M measured after 60 mins by scintillation counter method relative to control
T1 sequence (whole entry): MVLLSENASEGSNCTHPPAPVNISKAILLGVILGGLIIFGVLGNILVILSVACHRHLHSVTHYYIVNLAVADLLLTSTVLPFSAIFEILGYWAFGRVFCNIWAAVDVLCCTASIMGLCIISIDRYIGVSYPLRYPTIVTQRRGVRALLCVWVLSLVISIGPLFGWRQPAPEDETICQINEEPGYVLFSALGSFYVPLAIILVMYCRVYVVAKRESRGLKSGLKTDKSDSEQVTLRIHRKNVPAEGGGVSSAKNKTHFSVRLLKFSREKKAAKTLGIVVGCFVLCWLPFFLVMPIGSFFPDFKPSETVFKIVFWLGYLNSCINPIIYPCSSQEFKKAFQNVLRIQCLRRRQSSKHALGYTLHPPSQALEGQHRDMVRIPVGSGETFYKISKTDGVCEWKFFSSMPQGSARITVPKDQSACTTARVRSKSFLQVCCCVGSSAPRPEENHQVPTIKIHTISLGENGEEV

[2] = target: Histamine H1 receptor (Homo sapiens) (UniProt P35367); test: Antagonist activity at human recombinant H1 histamine receptor at 10^-5 M relative to control; set-up: scale not given: the % may be the effect or the level left
Histamine H1 receptor (Homo sapiens), sequence (P35367 whole entry): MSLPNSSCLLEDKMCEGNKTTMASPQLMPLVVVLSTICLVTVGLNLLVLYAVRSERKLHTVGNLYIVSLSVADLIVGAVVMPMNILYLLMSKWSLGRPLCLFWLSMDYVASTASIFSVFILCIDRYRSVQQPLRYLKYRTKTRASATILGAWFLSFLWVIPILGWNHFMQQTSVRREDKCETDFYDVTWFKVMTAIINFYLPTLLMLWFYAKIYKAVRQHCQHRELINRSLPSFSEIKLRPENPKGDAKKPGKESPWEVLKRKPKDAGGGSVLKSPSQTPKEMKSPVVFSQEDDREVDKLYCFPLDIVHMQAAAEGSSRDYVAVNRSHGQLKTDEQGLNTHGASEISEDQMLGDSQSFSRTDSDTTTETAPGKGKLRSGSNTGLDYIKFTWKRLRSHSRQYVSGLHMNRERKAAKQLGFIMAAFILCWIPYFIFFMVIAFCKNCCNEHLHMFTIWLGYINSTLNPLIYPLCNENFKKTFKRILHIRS

hERG (KCNH2) = hERG (KCNH2) (Homo sapiens, UniProt Q12809); test: Displacement of [3H] dofetilide from human recombinant ERG at 10^-6 M measured after 60 mins by scintillation counting method relative to control; details: probe [3H]dofetilide
hERG (KCNH2), sequence (Q12809 whole entry): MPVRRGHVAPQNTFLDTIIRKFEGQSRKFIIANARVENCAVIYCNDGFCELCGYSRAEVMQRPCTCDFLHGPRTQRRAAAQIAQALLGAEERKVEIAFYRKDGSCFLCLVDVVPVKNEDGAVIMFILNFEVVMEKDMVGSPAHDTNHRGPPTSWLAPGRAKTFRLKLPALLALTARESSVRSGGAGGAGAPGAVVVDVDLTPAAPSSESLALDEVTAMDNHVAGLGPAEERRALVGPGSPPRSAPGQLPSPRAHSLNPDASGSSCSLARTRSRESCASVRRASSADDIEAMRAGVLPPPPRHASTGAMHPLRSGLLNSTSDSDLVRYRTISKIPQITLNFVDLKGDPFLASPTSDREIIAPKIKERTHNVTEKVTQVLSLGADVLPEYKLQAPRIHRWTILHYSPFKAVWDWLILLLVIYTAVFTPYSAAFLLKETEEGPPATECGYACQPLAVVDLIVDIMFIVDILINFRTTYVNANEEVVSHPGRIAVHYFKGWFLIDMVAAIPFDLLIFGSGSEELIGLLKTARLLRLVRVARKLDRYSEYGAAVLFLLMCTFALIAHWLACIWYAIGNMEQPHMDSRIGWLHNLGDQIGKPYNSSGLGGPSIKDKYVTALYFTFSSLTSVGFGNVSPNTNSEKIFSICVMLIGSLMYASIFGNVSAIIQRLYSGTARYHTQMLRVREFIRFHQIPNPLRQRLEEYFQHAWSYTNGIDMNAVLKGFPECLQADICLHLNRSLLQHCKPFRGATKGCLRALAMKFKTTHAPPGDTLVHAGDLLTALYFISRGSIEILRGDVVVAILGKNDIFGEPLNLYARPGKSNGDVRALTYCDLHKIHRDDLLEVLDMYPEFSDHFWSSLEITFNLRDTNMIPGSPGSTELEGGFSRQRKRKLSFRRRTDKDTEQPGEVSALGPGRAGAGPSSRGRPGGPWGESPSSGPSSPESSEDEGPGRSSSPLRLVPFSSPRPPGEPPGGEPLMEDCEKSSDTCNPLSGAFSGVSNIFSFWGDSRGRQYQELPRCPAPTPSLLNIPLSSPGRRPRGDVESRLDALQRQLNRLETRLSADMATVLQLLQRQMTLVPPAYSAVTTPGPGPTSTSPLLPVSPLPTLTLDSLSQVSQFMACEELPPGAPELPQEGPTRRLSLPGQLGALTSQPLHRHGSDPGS

in vitro = details: rat, microsomes
[3] = target: T2, Muscarinic acetylcholine receptor M1 (Homo sapiens) (UniProt P11229); test: Displacement of [3H] pirenzepine from human recombinant muscarinic M1 receptor at 10^-6 M measured after 60 mins by scintillation counter method relative to control
T2 sequence (whole entry): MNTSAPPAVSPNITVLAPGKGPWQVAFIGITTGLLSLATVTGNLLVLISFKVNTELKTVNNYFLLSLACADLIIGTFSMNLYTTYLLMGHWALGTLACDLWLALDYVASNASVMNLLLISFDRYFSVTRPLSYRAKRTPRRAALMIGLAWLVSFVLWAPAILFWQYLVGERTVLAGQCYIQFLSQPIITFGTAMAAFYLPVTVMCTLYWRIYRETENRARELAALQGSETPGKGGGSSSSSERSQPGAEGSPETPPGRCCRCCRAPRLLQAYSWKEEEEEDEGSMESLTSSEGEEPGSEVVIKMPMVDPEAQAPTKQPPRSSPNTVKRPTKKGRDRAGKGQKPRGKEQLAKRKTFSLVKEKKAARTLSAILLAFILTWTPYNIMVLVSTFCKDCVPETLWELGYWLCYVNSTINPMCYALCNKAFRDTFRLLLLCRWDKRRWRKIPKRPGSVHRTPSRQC

[4] = Mutagenicity in Salmonella typhimurium TA100 at up to 10 uM measured after 90 mins by Ames test; assay type: toxicity; details: salmonella enterica subsp. enterica serovar typhimurium
How it was run: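 Ames microplate fluctuation with S. typhimurium TA100; bacteria exposed to 1 and 10 μM compound 90 min at 37°C in limited-histidine medium, then distributed into histidine-free indicator medium, 72 h at 37°C. Revertant growth scored by colour change (absorbance 420 nm); NQNO 0.5 μM positive control; alert at ≥2.0-fold over baseline and binomial B ≥0.99.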

HepG2 = test: Cytotoxicity against human HepG2 cells assessed as cell membrane damage measured after 24 hrs by Toxilight assay; assay type: cell-based; details: HepG2, 24 h
How it was run: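 HepG2 cells seeded at 2x10^4 per well in DMEM with 10% FBS, grown 24 h (37°C, 5% CO2), then exposed 24 h to 1, 10, 50 and 100 μM compound. Viability read with PrestoBlue (fluorescence); membrane damage by ToxiLight (luminescence).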

Cc1nc(N)[nH]c1-c1cn(S(=O)(=O)c2cccc3ccccc23)c2ccccc12.Cl
Activity (Rattus norvegicus): Active | inhibition [1]: 10.7% | Activity [2]: 25.7% | inhibition at 1 h, 1 µM (hERG (KCNH2)): 25.7% | microsomal CLint (in vitro): 60.3 µL/min/mg | inhibition [3]: -0.3% | Activity [4]: Non-Toxic | IC50 (HepG2): 18.4 µM
